Experimental data gathered from unrelated publications.
Compare with care: the assays were run in different laboratories.
Target: Vascular endothelial growth factor receptor 2 (KDR, Homo sapiens, UniProt P35968)

| assay | setting | endpoint | value | SMILES |
| --- | --- | --- | --- | --- |
| cell-free assay, competition with immobilised ligand | 1 µM | remaining binding | 92% | CCS(=O)(=O)c1cc2cc(C[C@@](O)(CC(C)(C)c3ccc(F)cc3C(N)=O)C(F)(F)F)[nH]c2cn1 |
| enzyme activity, inhibitor | 1 µM | inhibition | 14% | COc1cc2ncnc(Nc3ccc(Oc4ccccc4)cc3C)c2cc1OC |
| cell-free assay, competition with immobilised ligand | 1 µM | remaining binding | 100% | FC(F)(F)c1ccc2c(c1)nc(-c1cccnc1)n2C1CC1 |
| enzyme activity, inhibitor | 10 µM | inhibition | 0% | CS(=O)(=O)Nc1cccc(-c2csc(NC(=O)CSc3nc4nccnc4c(=O)n3CCc3ccccc3)n2)c1 |
| enzyme activity, inhibitor | 0.1 µM | inhibition | 22% | COc1cc2nccc(Oc3ccc(NC(=O)c4c5n(n(-c6ccc(F)cc6)c4=O)CCCC5)cc3)c2cc1OC |
| cell-free assay, competition with immobilised ligand | 1 µM | remaining binding | 99% | N#Cc1ccc(Nc2ccc3[nH]c(=O)[nH]c3c2)c(Cl)c1 |
| enzyme activity, inhibitor | 10 nM | remaining activity | 98% | COc1ccc(NC(=O)c2c(Nc3ccccc3)sc(C#N)c2NC(=O)CNc2ccc(Cl)cc2)cc1 |
| cell-free assay | 0.5 µM | remaining signal | 85.9% | Oc1cccc(-c2nc(N3CCOCC3)c3oc4ncccc4c3n2)c1 |
| enzyme activity, inhibitor | 10 µM | remaining activity | 71.1% | COc1ccc(NC(=O)c2c(Nc3ccccc3)sc(C(=O)NN=Cc3cc(OC)c(OC)c(OC)c3)c2NC(C)=O)cc1 |
| cell-free assay | 0.5 µM | remaining signal | 79.8% | COc1ccc(-c2cnc3c(-c4ccsc4)cnn3c2)cc1 |
| cell-free assay, competition with immobilised ligand | 1 µM | remaining binding | 79% | COc1cc(-c2cn(C3CCc4ccccc4N(CC(F)(F)F)C3=O)nn2)ccc1-n1ccc(C)n1 (centres unmarked) |
| enzyme activity, inhibitor | 10 nM | remaining activity | 96.1% | COc1ccc(NC(=O)c2c(Nc3ccccc3)sc(C(=O)NN=Cc3ccc(Cl)cc3)c2NC(C)=O)cc1 |
| enzyme activity, inhibitor, FRET | 0.1 µM | inhibition | 12% | CN(C)C1CCN(CC#Cc2nn(C3CCCC3)c3nc(NCc4ccccc4)ncc23)C1 (centres unmarked) |
| enzyme activity, inhibitor | 10 µM | remaining activity | 35.4% | COc1ccc(NC(=O)c2c(Nc3ccccc3)sc(C#N)c2NC(=O)CNc2ccc(Br)cc2)cc1 |
| enzyme activity, inhibitor | 1 µM | activity vs control | 0% | Cc1ccc(C(=O)NCc2ccsc2)cc1C#Cc1cn(C(C)C)c2ncnc(N)c12 |
| cell-free assay | 0.5 µM | remaining signal | 99.2% | C[S+]([O-])c1ccc(-c2nc(-c3ccncc3)c(-c3ccc(F)cc3)[nH]2)cc1 (centres unmarked) |
| enzyme activity, inhibitor | 10 nM | remaining activity | 98% | COc1ccc(NC(=O)c2c(Nc3ccccc3)sc(C#N)c2NC(=O)CNc2ccc([N+](=O)[O-])cc2)cc1 |
